Experimental findings from ChEMBL document CHEMBL4011626, “Structure-Based Optimization of Pyridoxal 5'-Phosphate-Dependent Transaminase Enzyme (BioA) Inhibitors that Target Biotin Biosynthesis in Mycobacterium tuberculosis” (J Med Chem, 2017) are described below.

The structures appear in SMILES notation. pIC50: −log10 of the molar value. Converted amounts (≈) assume the structure as drawn.

The test system of experiment [1] is Mycobacterium tuberculosis. The experiment can be described thus: Inhibition of Bio-A underexpressed in Mycobacterium tuberculosis in presence of anhydrotetracycline after 9 days. Summed up: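 BioA-overexpressing or BioA-underexpressing Mtb strains were pregrown in Sauton's with 1 μM biotin, washed twice, and seeded at OD580 0.03 in biotin-free medium with 200 ng/mL anhydrotetracycline to set BioA expression. Compounds were tested at 0.2–50 μM final at 37 °C. OD580 was read after 9 days. MIC is the concentration giving 50% inhibition. Triplicate, two biological replicates.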

The test system of experiment [2] is Mycobacterium tuberculosis. The experiment can be described thus: Antibacterial activity against wild type Mycobacterium tuberculosis H37Rv after 14 days. It is filed as functional. The settings on record: 336 h.
Experiment [3] relates to Mycobacterium tuberculosis H37Rv. The experiment can be described thus: Inhibition of Bio-A in wild type Mycobacterium tuberculosis H37Rv after 9 days. The gist of the method:
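Wild-type Mtb H37Rv was pregrown in Sauton's medium with 1 μM biotin to OD580 1.0–1.2, washed twice in biotin-free Sauton's, and seeded at OD580 0.03 without biotin. Compounds were tested at 0.2–50 μM final, with no-compound controls, at 37 °C. OD580 was read at 9 days. MIC is the concentration giving 50% inhibition. Triplicate, two biological replicates.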

For experiment [4] the test system is unchanged. The experiment can be described thus: Inhibition of Bio-A in wild type Mycobacterium tuberculosis H37Rv in presence of biotin after 9 days. Summed up: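 Wild-type Mtb H37Rv was pregrown in Sauton's medium with 1 μM biotin to OD580 1.0–1.2, washed twice in biotin-free Sauton's, and seeded at OD580 0.03 with 1 μM biotin added. Compounds were tested at 0.2–50 μM final, with no-compound controls, at 37 °C. OD580 was read at 9 days. MIC is the concentration giving 50% inhibition. Triplicate, two biological replicates.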

A short description of experiment [5]: Inhibition of wild type Mycobacterium tuberculosis Bio-A using KAPA as substrate after 45 mins in presence of fluorescently labeled dethiobiotin tracer.

With `CC(=O)c1ccc(N2CCN(C(=O)c3ccc4c(c3)OCO4)CC2)cc1`, the MIC50 in experiment [1] was determined as 0.4 µM; in experiment [3], 5.6 µM (≈ 1.97 µg/mL). The figures for the MIC90 in experiment [1], in experiment [3] and in experiment [4] were 1.7 µM, 23.4 µM (≈ 8.25 µg/mL) and over 50 µM, respectively. Further, the MIC – broadly, the lowest concentration that inhibits growth of the organism – in experiment [2] was 26 µM (≈ 9.16 µg/mL). Besides, in experiment [5], the pIC50 (usually the negative decadic logarithm of the IC50, by convention in mol/L) was 6.81.

With `O=C(c1cccc(Cl)c1)N1CCN(c2ccc(-c3ccccn3)cc2)CC1`, the MIC50 in experiment [1] and in experiment [3] was over 50 µM in each case.

Take `CC(=O)c1ccc(N2CCN(C(=O)c3cccnc3)CC2)cc1`: the MIC50 in experiment [1] is 14.6 µM; in experiment [3], over 50 µM.

Turning to `COc1ccc(-c2ccc(N3CCN(C(=O)c4cccc(Cl)c4)CC3)cc2)nc1`, the MIC50 in experiment [1] was 24.4 µM; in experiment [3] it was 22 µM (≈ 8.97 µg/mL); in experiment [4], over 50 µM.

As to `COC(=O)c1ccc(N2CCN(C(=O)c3cccc(Cl)c3)CC2)cc1`, the MIC50 in experiment [1] and in experiment [3] was over 50 µM in each case.

`CC(=O)c1ccc(N2CCN(C(=O)c3cscn3)CC2)cc1`: the MIC50 in experiment [1] and in experiment [3] was over 50 µM each time.

For the compound `O=C(c1cccc(Cl)c1)N1CCN(c2ccc([N+](=O)[O-])cc2)CC1`, the MIC50 in experiment [1] is 4.7 µM; in experiment [3], 15.4 µM (≈ 5.33 µg/mL).

In the case of `C/C(=N\O)c1ccc(N2CCN(C(=O)c3cccc(Cl)c3)CC2)cc1`, the values for the MIC50 in experiment [1] and in experiment [3] were 15.1 µM and 20.4 µM (≈ 7.3 µg/mL), respectively.

Consider `O=C(c1cccc(Cl)c1)N1CCN(c2ccc3c(c2)COC3)CC1`, for which the MIC50 in experiment [1] came out at 12.8 µM; in experiment [3] it was 40.8 µM (≈ 14 µg/mL).

For `O=C1OCc2cc(N3CCN(C(=O)c4cccc(Cl)c4)CC3)ccc21`, the MIC50 in experiment [1] came out at 1.8 µM; in experiment [3], 35 µM (≈ 12.5 µg/mL).

Regarding `CCC(=O)N1CCN(c2ccc(C(C)=O)cc2)CC1`, the MIC50 in experiment [1] and in experiment [3] was over 50 µM in each case.

In the case of `CC(=O)c1ccc(-c2cn(Cc3cccc(Cl)c3)nn2)cc1`, the results for the MIC50 in experiment [1], in experiment [3] and in experiment [4] were 24.4 µM, 22 µM (≈ 6.86 µg/mL) and over 50 µM, respectively.

As to `CC(=O)c1cccc(N2CCN(C(=O)c3cccc(Cl)c3)CC2)c1`, the values for the MIC50 in experiment [1] and in experiment [3] were 26.6 µM and over 50 µM, respectively.

Consider `CC(=O)c1ccc(N2CCC(C(=O)c3cccc(Cl)c3)CC2)cc1`, for which the MIC50 turned out to be 6.8 µM in experiment [1] and 4.1 µM (≈ 1.4 µg/mL) in experiment [3].

For the compound `CCCCCC(=O)N1CCN(c2ccc(C(C)=O)cc2)CC1`, the results for the MIC50 in experiment [1] and in experiment [3] were 10.6 µM and 8.7 µM (≈ 2.63 µg/mL), respectively.

Regarding `O=C(c1cccc(Cl)c1)N1CCN(c2ccc(-c3ccno3)cc2)CC1`, the MIC50 stood at 0.4 µM in experiment [1] and 6.7 µM (≈ 2.46 µg/mL) in experiment [3].

As to `Cc1noc(-c2ccc(N3CCN(C(=O)c4cccc(Cl)c4)CC3)cc2)n1`, the MIC50 in experiment [1] and in experiment [3] was over 50 µM in each case.

Turning to `COc1cc(Cl)cc(C(=O)N2CCN(c3ccc(C(C)=O)cc3)CC2)c1`, the values for the MIC50 in experiment [1] and in experiment [3] were 18.3 µM and 28.6 µM (≈ 10.7 µg/mL), respectively.

On to `CC(=O)c1ccc(N2CCC(C(=O)c3ccc4c(c3)OCO4)CC2)cc1`, for which the MIC50 in experiment [1] and in experiment [3] was over 50 µM throughout.

Turning to `CCCC(=O)N1CCN(c2ccc(C(C)=O)cc2)CC1`, the MIC50 in experiment [1] and in experiment [3] was over 50 µM in each case.

On to `CC(=O)c1ccc(N2CCN(C(=O)c3ccc4c(c3)OCCCO4)CC2)cc1`, for which the MIC50 in experiment [1] was 21.1 µM; in experiment [3], over 50 µM.

As for `O=C1CCc2cc(N3CCN(C(=O)c4cccc(Cl)c4)CC3)ccc21`, the values for the MIC50 in experiment [1] and in experiment [3] were 0.3 µM and 4.4 µM (≈ 1.56 µg/mL), respectively.

In the case of `CC(=O)c1ccc(N2CCN(C(=O)c3cnn(C)c3)CC2)cc1`, the MIC50 in experiment [1] was 11.3 µM; in experiment [3] it was over 50 µM.

As to `CC(=O)c1ccc(N2CCN(C(=O)c3cccc(Cl)c3)CC2)s1`, the MIC50 in experiment [1] turned out to be 1.1 µM; in experiment [3] it was 9.9 µM (≈ 3.45 µg/mL).

In the case of `CC(=O)c1ccc(N2CCN(C(=O)c3cc(Cl)cc(Cl)c3)CC2)cc1`, the MIC50 in experiment [1] and in experiment [3] was over 50 µM in each case.

Turning to `O=C1CCc2cc(N3CCN(C(=O)c4ccc5c(c4)OCO5)CC3)ccc21`, the MIC50 was 0.3 µM in experiment [1] and 1.7 µM (≈ 0.619 µg/mL) in experiment [3].

`N#Cc1ccc(N2CCN(C(=O)c3cccc(Cl)c3)CC2)cc1`: the MIC50 in experiment [1] was found to be 44.8 µM; in experiment [3] it was 18.5 µM (≈ 6.03 µg/mL).

Regarding `CC(=O)c1ccc(N2CCN(C(=O)c3cncc(Cl)c3)CC2)cc1`, the MIC50 in experiment [1] and in experiment [3] was over 50 µM each time.

On to `CC(=O)c1ccc(N2CCN(C(=O)c3cccc(Cl)c3)CC2)cc1`, for which the values for the MIC50 in experiment [1] and in experiment [3] were 0.5 µM and 5.1 µM (≈ 1.75 µg/mL), respectively.

As to `CC(=O)c1ccc(-c2cn(Cc3cccc(Cl)c3)nn2)s1`, the MIC50 in experiment [1] and in experiment [3] was over 50 µM each time.

Take `CC(=O)c1ccc(N2CCN(C(=O)CC(C)C)CC2)cc1`: the MIC50 in experiment [1] and in experiment [3] was over 50 µM throughout.

On to `Cn1nnnc1-c1ccc(N2CCN(C(=O)c3cccc(Cl)c3)CC2)cc1`, for which the MIC50 in experiment [1] and in experiment [3] was over 50 µM throughout.

On to `CN1Cc2cc(N3CCN(C(=O)c4cccc(Cl)c4)CC3)ccc2C1=O`, for which the MIC50 worked out at 1.2 µM in experiment [1] and 15.2 µM (≈ 5.62 µg/mL) in experiment [3].

`CC(=O)c1ccc(N2CCN(C(=O)c3ccc(Cl)c(Cl)c3)CC2)cc1`: the MIC50 in experiment [1] was determined as 1.9 µM; in experiment [3] it was 10.2 µM (≈ 3.85 µg/mL).

On to `CC(=O)c1ccc(N2CCN(C(=O)c3ccc4c(c3)OCCO4)CC2)cc1`, for which the results for the MIC50 in experiment [1] and in experiment [3] were 10.4 µM and over 50 µM, respectively.
